Experimental data: the EternaBench riboswitch data

System: MS2 coat protein
Test: apparent Kd, MS2 coat protein; higher = weaker binding; RNA-MaP array; FMN 200 µM where present
Procedure, shortened: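 SNAP-549-labelled MS2 coat protein, doubled from 0.7 or 1.5 nM to 3 µM, was titrated over designs transcribed by stalled E. coli RNA polymerase on Illumina sequencing-chip clusters. Titrations were run without and then with constant ligand in 100 mM Tris-HCl pH 7.5, 80 mM KCl, 4 mM MgCl2, BSA, DTT, yeast tRNA and Tween-20. The apparent Kd is the median of filtered per-cluster fits to green signal normalised to red-channel RNA signal and control-cluster median Fmax.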

[1] = designed as: ON switch for flavin mononucleotide, no ligand
[2] = ligand present: flavin mononucleotide, designed as: ON switch for flavin mononucleotide
[3] = ligand present: flavin mononucleotide, designed as: OFF switch for flavin mononucleotide
[4] = designed as: OFF switch for flavin mononucleotide, no ligand

| Sequence | apparent Kd [1] | apparent Kd [2] | apparent Kd [3] | apparent Kd [4] |
| --- | --- | --- | --- | --- |
| UGGUACAACGGAGGAUAUCAUGUAAAUACAUGAGGAUCACCCAUGUCGUACGAGAGUACGGAGAUUGAGAAGGCCGUUGUACCU | 25.7 nM | 16.1 nM |  |  |
| AAAUAGUUACAGAAGGGCAUUUAUAAUUAUCAUUACUCUUACUAUGUUUGCAGGAUAUGUUUAACAUGAGGAUCACCCAUGUAC | 20.4 nM | 14.1 nM |  |  |
| UUAAAUCAUGUAGGAUAUGCAUGGCGAAGCUACGCAGAAGGACAUGAGGAUCACCCAUGUUAUAGCUACCGAAUAAGGUGGCAA |  |  | 224 nM |  |
| AAAUUUGACGAAGGAUAUGGAUACAUGAGGAUCACCCAUGUUUAUUUUGUGAUUUUGUUUAAGUACCAGAAGGUCGAAUACAUA |  |  | 63.9 nM | 39 nM |
| AUAUAACAUGAGGAUCACCCAUGUCUCUAAAGUCGAGGAUAUGGGCAGGUUAUAUCCGAACCAGAAGGCGGGUUAU | 315 nM | 717 nM |  |  |
| CUAGCUAUCGGAGGAUAUUCAUACCGGAAACGGACAUGAGGAUCACCCAUGUGGCGAAAGCCAUGGGAGAAGGCCGAUAGCUAG | 1640 nM | 133 nM |  |  |
| AUGGCGACGUAGAAGGGUGACAUGAGGAUCACCCAUGUGCCGAUACUUCUCGAGAUGUGUCGGCCACAGGAUAUACGUACCAUC | 52.3 nM | 58.3 nM |  |  |
| UGGUCGCGAGGAUAUACAUGAGGAUCACCCAUGUUUGAGCGCCAUCCGUUCGGCUCGUGUAGAAGGUGCACACA |  |  | 19.9 nM | 21.9 nM |
| CGAGAAAUCGUAGGAUAUGGUGAUGUACAUGAGGAUCACCCAUGUCCGUCUUCUCUCACAAGAUGCCAGAAGGACGAUUUCUGG | 712 nM | 122 nM |  |  |
| UUGUUCCAUGUAGGAUAUGCAUAUUCUUAUUAUGCAGAAGGACAUGAGGAUCACCCAUGUAUGUUAUUAUUAUAUGUUACAUGU |  |  | 392 nM | 72.3 nM |
| UGUAUGGACAGAGGAUAUACAGAUAGGAUCUACUAUCAAACAAUCCUCACAUGAGGAUCACCCAUGUAGAAGGCUGUCCAUACU |  |  | 809 nM | 105 nM |
| UUCAUGUGAGGAUAUGUGUACUGUUUUUUGUUUAGAUGUACACAGAAGGCACAUGAGGAUCACCCAUGUAGUAC |  |  | 20.4 nM | 49.5 nM |
| ACAUGGAAUACAGGAUAUGUAAGUUUUAAGUAGAUUGGUUAUUACUUUACAACAGAAGGGUAAUACAUGAGGAUCACCCAUGUA | 19.1 nM | 16 nM |  |  |
| GCAAACACAUGAGGAUCACCCAUGUGGAAAGAGCAAUUAGGCUAGGAUAUUCAUGUCGUUUGCAAGAAGAAGGAGCCAUAGUGG | 560 nM | 157 nM |  |  |
| UUGCACGUCGUAGGAUAUGUAGGAUAUUCCUACAUGAGGAUCACCCAUGUUGACAUGGAAGAAGGACAGAAGGACGAUGUCCAU | 686 nM | 10.9 nM |  |  |
| AGGGAGUGAGGAUAUACGAAAUAAAAAGAAGGAAAAAAAGAGUAGAAGGCACAUGAGGAUCACCCAUGUGAGAA |  |  | 19.5 nM | 22 nM |
| ACGGCUGUCAGAGGAUAUGGUUACAUGAGGAUCACCCAUGUCAAGGGUCUAACUAAGUAUAGCUACUAGAAGGCUGAUGGCCGA |  |  | 107 nM | 158 nM |
| AGUUGUAAACAGAACAUGAGGAUCACCCAUGUGCUCUCGUGUAAGGAUAUACAUUCGUAUGGAAAGUAGAAGGUACUAAUUAUG | 78.4 nM | 78.7 nM |  |  |
| CUUUUGUGAGGAUAUUAGUAGUAAAUAAAUAUAAUUACUACUGAGAAGGCACAUGAGGAUCACCCAUGUUCCUC |  |  | 186 nM | 34.1 nM |
| ACAUUGUUAGGAUAUGCUGCUCGUCACUUGCGUGAUGAGUAGCAGAAGGAACAUGAGGAUCACCCAUGUAAAAA |  |  | 44.3 nM | 33.1 nM |
| GGCGGGCGGGAGGAUAUUCGGGCUGUUUGGCUUGGAGAAGGCUCGACAUGAGGAUCACCCAUGUUUGGGUCGCC |  |  | 27 nM | 16.2 nM |
| CCAGGCUUCGAGAAGGACAUGAGGAUCACCCAUGUGCGUGUAAAACAGCCAAAAGGCUGCAUCAUGUAGGAUAUCGGAGUCUGC |  |  | 95.5 nM | 275 nM |
| UUGUUAAAUGAAGGAUAUACUUAACAUGAGGAUCACCCAUGUGGUGUUGUGAGUGAGUGAGUUUAGUAGAAGGUCAAUUCUUUU |  |  | 232 nM | 229 nM |
| AGAGAAUACUCAGGAUAUCUUAAUAGAAAGAGUAGAGAAGGGAGACAUGAGGAUCACCCAUGUGAAGUCUUGAGACUACAUGGU |  |  | 470 nM | 367 nM |

| Sequence | apparent Kd [1] | apparent Kd [2] | apparent Kd [3] | apparent Kd [4] |
| --- | --- | --- | --- | --- |
| AUACUGAGCGUAAAUUACCUGAACAUGAGGAUCACCCAUGUGGAGGAUAUUGACCUAGCAAAGCUCGAGAAGGCCACUGGGAUG |  |  | 18.7 nM | 32.3 nM |
| CCUCCACAUUAGGAUAUCGUCACAGAAAUGUGACGAGAAGGAAUGACAUGAGGAUCACCCAUGUUAACGUGAUG |  |  | 195 nM | 34.4 nM |
| CGCAAACAUGAGGAUCACCCAUGUCAUUGUGGUCAAGGAUAUGGGUUCCUAAAUGGAACACCAGAAGGUGAAAAGA | 164 nM | 33.5 nM |  |  |
| UUGAUAAAUUAGAAGGCGAGAUAAAAUACAAUAAACAUGAGGAUCACCCAUGUGUACCCAUGUUUUGAGGAUAUAGACAUUUAU | 922 nM | 399 nM |  |  |
| CUUACACAUGAGGAUCACCCAUGUGAGGAUAUGCGUACGUUGUCCGUAGGCGACGUGCGCAGAAGGCGCUUGGU |  |  | 62 nM | 61.6 nM |
| CGGUGGUCAGGAUAUACGAACAUGUCGCCAGAUGUCAUGGUACAUGAGGAUCACCCAUGUAGAAGGGAGUAGGU |  |  | 171 nM | 181 nM |
| UUGGGCGUCGUAGGAUAUGUAGGAUAUUCCUACAUGAGGAUCACCCAUGUUGACAUGGAAGAAGGACAGAAGGACGAUGUCCAU | 278 nM | 4.67 nM |  |  |
| UUAUACGUUGAGGAUAUGCGACUUAGUAUAGUUGUAGAAGGCGAUACAUGAGGAUCACCCAUGUUUAUGGGCAU |  |  | 300 nM | 220 nM |
| UCCUGGCAAGGAUAUACAUGAGGAUCACCCAUGUGGAGUCGAUGCUGAAUUCUAUUGUGUAGAAGGUGCCUUUC |  |  | 62.3 nM | 49.1 nM |
| CUUAUGUGAGGAUAUGUACAGAAAAAACUGGGUGUAACUGUACAGAAGGCACAUGAGGAUCACCCAUGUGCAUU |  |  | 57.1 nM | 59.9 nM |
| GGAGCACACAUUAACAUGAGGAUCACCCAUGUCACAAGACAUGAGGAUAUGGAUCCGAAAAGGAUCCAGAAGGCAUGGUGCUCC | 657 nM | 28 nM |  |  |
| ACAUGAGGAUGAGGAUAUUCAUACAUGAGGAUAGAAGAAGGCAUACAUGAGGAUCACCCAUGUAUACACAUGAGGAUCACCCAU |  |  | 85.3 nM | 82.5 nM |
| AAAACAUGAGGAUCACCCAUGUAAAGAUCGGUUAAUAGAGGUGAGGAUAUACGAACUUAAAGGUAGUAGAAGGCACUGGGUACA | 47.1 nM | 35.5 nM |  |  |
| ACAAGAUCAGGAUAUACAUGAGGAUCACCCAUGUAUAUCCAAAAAGGGCCUUCUACAUGUAGAAGGGAUCUUGU |  |  | 12.6 nM | 13.1 nM |
| AAUGGCGUCCAAGGAUAUCCUGACCGUUAACAUGAGGAUCACCCAUGUUGCCUAAAGGCGGCAUAGGAGAAGGUGGUACUCUGU | 73.3 nM | 124 nM |  |  |
| GCGUUCUUGUAGAAGGUACAUACGACAUCUUAUAAACGCUUGACACAUGAGGAUCACCCAUGUUGUAAGGAUAUACAUGAACGC | 6.82 nM | 7.03 nM |  |  |
| UGAUCGAGAGAUCUUAGAUUCUGGUAGGAUAUACAUUAUAUAAGAUAUACAUGAGGAUCACCCAUGUAGAAGGACUAGAGUCUA |  |  | 7.39 nM | 6.47 nM |
| AUCAGCUCGGCAGGAUAUACAUCACUGCUUCGGCAGUGUAUUAAGAUCACAUGAGGAUCACCCAUGUAGAAGGGCCGAGCUGAU |  |  | 389 nM | 34.1 nM |
| AAGAAGUGAGGAUAUGCUGCUCGUCACGAAAGUGAUGAGUAGCAGAAGGCACAUGAGGAUCACCCAUGUAAAGA |  |  | 55.4 nM | 36.9 nM |
| GGUCCUCUGGUGAGGAUAUCUACCCAGGCAGCUGGAGAGAAGGCACAUGAGGAUCACCCAUGUAGCAGAAAACC |  |  | 17 nM | 9.98 nM |
| ACAUGCAUAGCGAUAUGAUCGAGAGAUCAUGUCGCUUAAAAUAGAAGGACAUGAGGAUCACCCAUGUAGGAUAUGGGAGCAUGA | 25.8 nM | 11.7 nM |  |  |
| CGCCUCAGUUCAGGAUAUGUAUGGGUCUAACGAACAGAAGGGAACAUGAGGAUCACCCAUGUAAAUAGGGCCAAAGGCUUGAUA |  |  | 208 nM | 35.8 nM |
| GCACAUGAGGAUCACCCAUGUGGUCCAGAAGGCCAGAGGACUUGCUUUUAGCAAGUCCUUCAAAUGGAGGAUAUGGAGGGUUCU | 237 nM | 42 nM |  |  |
| UUAAUCAUGUAGAAGGACGGAUAUUAAGAGAACGUAGGAUAUACAGAAGACAUGAGGAUCACCCAUGUGAACAUGGUACAUAGG |  |  | 62.5 nM | 241 nM |
